# This is a sample that favours compounds with a hit; in the whole collection about 1.6% have one here.
# ABHD5 PLIN5 PPI – ABHD5-PLIN5 protein interaction inhibition; Q00G26+Q8WTS1; hit rate 0.78% among 360,000; AID 602281; inhibition, % at 4 µM; Split G. princeps luciferase complementation, luminescence, 4 h;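 active means inhibition above the mean inhibition across every tested compound plus 3 SD, cut at about 22% in these data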;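 further: 0% = DMSO only wells and the 100% control is not disclosed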
# Dynein transport – dynein cargo transport inhibition; 3617.4 mouse cells, GR-EGFP nuclear translocation imaging; test concentration mostly 20 µM; stimulated with dexamethasone, 1 µM; active compounds read low; z-score, hits read low; hit rate 0.47% among 220,000; AID 1381;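 active means plate z-score of nuclear minus cytoplasmic receptor signal below a set negative limit, without overly bright fluorescence or cell loss, cut at about -3.5 in these data, passing the limit was not always enough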;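 further: z-score of nuclear minus cytoplasmic ring GR-EGFP intensity difference per well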
#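 Buffer or medium: tet-free medium with charcoal-stripped serum / Also added: dexamethasone agonist, 1.0 µM final, for 30 min / Timing: induction 48 h, compound 1 h, agonist 30 min / Measured by: high-content fluorescence imaging after fixation / Read-out: nuclear-to-cytoplasmic GR-EGFP distribution per well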
# TLR4 MyD88 comp – TLR4-MyD88 interaction inhibition in cells. hit rate 0.18% among 200,000. HeLa CL3-4 TLR4/MyD88 BLA complementation, FRET ratio. AID 861. inhibition, % at 8.4 µM; in the data active means inhibition above about 25%;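 further: 0% = vehicle and 100% = reference inhibitor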
# NOD2 RIPK2 PPI – inhibitors of human NOD2-RIPK2 interaction | CHO BLA complementation NOD2-RIPK2, CCF4 ratio | inhibition, % at 4.98 µM | hit rate 0.38% among 360,000 | AID 624267; in the data active means inhibition above about 21%;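 further: 0% = vehicle only and 100% = reference blocker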
# TLR9-MyD88 inh – TLR9-MyD88 interaction inhibition; Q9NR96+Q99836; CHO BLA complementation TLR9-MyD88, CCF4 FRET ratio; inhibition, % at 4.98 µM; hit rate 0.21% among 340,000;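 active means inhibition above the mean over all tested compounds plus 3 SD, cut at about 21% in these data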;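 further: 0% = DMSO only wells and 100% = clavulanate BLA inhibitor control wells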
# Target sequence (Q99836 whole entry, looked up): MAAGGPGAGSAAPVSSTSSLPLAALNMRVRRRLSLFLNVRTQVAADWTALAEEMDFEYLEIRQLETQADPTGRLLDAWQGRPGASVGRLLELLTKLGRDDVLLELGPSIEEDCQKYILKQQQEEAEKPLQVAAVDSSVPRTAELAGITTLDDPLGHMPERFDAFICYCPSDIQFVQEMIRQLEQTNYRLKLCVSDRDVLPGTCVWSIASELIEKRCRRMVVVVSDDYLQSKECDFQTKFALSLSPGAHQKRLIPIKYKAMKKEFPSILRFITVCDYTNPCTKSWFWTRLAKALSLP
# Target sequence (Q9NR96 whole entry, looked up): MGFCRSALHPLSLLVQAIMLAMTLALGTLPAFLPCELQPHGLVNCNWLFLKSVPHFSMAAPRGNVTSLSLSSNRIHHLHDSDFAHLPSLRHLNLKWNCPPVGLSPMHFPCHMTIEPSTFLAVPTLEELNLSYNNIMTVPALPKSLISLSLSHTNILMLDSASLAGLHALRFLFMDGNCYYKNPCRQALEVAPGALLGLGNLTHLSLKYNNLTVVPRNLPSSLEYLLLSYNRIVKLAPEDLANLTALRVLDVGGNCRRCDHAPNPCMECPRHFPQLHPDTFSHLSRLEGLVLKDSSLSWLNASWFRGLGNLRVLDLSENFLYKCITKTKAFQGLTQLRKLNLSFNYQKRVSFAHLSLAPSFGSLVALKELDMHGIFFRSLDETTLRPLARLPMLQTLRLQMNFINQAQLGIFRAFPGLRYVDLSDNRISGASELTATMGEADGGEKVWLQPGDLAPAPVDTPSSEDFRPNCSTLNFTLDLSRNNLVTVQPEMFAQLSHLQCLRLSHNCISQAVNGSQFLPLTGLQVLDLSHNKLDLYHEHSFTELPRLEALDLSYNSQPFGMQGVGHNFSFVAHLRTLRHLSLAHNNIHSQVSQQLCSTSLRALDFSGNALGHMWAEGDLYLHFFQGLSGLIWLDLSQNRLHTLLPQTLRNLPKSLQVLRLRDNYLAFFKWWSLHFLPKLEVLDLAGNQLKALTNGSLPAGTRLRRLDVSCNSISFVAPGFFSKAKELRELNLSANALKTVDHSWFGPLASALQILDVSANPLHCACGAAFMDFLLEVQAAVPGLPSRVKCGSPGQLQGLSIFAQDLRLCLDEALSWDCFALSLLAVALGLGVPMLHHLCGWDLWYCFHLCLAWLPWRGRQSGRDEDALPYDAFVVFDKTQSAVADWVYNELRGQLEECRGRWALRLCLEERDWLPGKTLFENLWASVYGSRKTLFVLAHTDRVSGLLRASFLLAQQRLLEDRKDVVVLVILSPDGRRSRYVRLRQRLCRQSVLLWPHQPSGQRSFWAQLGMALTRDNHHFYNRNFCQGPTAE
# Beta2AR agonist – activates human beta-2 adrenergic receptor causing internalization | P07550 | response, % (concentration not given with the values) | hit rate 0.43% among 340,000 | Am2.2-beta2AR cells, FAP receptor internalization, flow cytometry;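 active means response above a set limit, near 3 SD of response in nonfluorescent compounds, cut at about 42% in these data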
# TLR4 MyD88 cnf – confirmation of human TLR4-MyD88 binding inhibitors; shares compounds with TLR4 MyD88 comp; HeLa CL3-4 BLA complementation, CCF4 FRET ratio; inhibition, % at 8.4 µM; hit rate 50% among 350;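 active means mean inhibition across three repeat runs above about 25% carried over from the earlier screen, limit read from the data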;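 further: plate controls were DMSO only for no effect and clavulanic acid blocking BLA at full dose for full effect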
# BLA inh HeLa – beta-lactamase inhibition flagged in TLR4-MyD88 counter-screen. shares compounds with TLR4 MyD88 comp. HeLa BLA reporter, CCF4 FRET ratio. inhibition, % at 8.4 µM. hit rate 63% among 350;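 active means mean inhibition over three repeats above about 26% taken from the earlier screen, limit read from the data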;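 further: HeLa cells stably expressing beta-lactamase reporter as counterscreen for TLR4-MyD88 inhibitors; 0% = DMSO and 100% = clavulanic acid full inhibition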
# Dynein confirm – dynein cargo transport inhibition, confirmation | AID 463116 | shares compounds with Dynein transport | calls only at 20 µM | 3617.4 GR-EGFP nuclear translocation imaging, dexamethasone-induced | hit rate 69% among 1,000;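 active means inhibition of receptor movement into the nucleus at or above a set limit in both runs, with normal cell brightness and cell count; inconclusive means limit reached in only one run, brightness and count normal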;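 further: dexamethasone at 1 µM final in well for 30 min; nuclear minus cytoplasmic GR-EGFP mean intensity difference in channel 2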
# TLR9-MyD88 cf – confirmation of human TLR9-MyD88 binding inhibitors. AID 540250. shares compounds with TLR9-MyD88 inh. CHO TLR9/MyD88 BLA complementation, CCF4 FRET ratio. hit rate 51% among 680. inhibition, % at 4.98 µM;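 active means mean inhibition across three repeats above about 21% taken from the earlier screen, limit read from the data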;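 further: blue over green emission ratio reports constitutive TLR9 MyD88 association via BLA complementation; 0% = DMSO vehicle wells and 100% = clavulanate BLA inhibitor wells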
# BLA counter-1 – beta-lactamase reporter inhibition, counter-screen artifact | hit rate 7% among 680 | CHO-BLA cells, CCF4 FRET ratio, BLA reporter | inhibition, % at 4.98 µM | shares compounds with TLR9-MyD88 inh;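 active means mean inhibition above a 50% cutoff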;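 further: counterscreen of TLR9-MyD88 hits on CMV-driven BLA in CHO-K1 cells; 0% = DMSO alone and 100% = clavulanate blocking BLA; higher means less blue over green ratio so more BLA blockade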
# TLR9 CHO tox – counter-screen for TLR9-MyD88 inhibitors: cytotoxicity in CHO cells. shares compounds with TLR9-MyD88 inh. luminescence. inhibition, % at 4.98 µM. hit rate 39% among 680. AID 588336; in the data active means inhibition above about 11%
# NOD2 RIPK2 conf – confirmation of human NOD2-RIPK2 interaction inhibitors. hit rate 70% among 1,200. shares compounds with NOD2 RIPK2 PPI. CHO cells, NOD2-RIPK2 BLA complementation, CCF4 FRET. inhibition, % at 4.98 µM;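 active means mean inhibition across replicates above a set limit taken from the earlier primary screen, cut at about 21% in these data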;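 further: 0% = DMSO-only wells and the high end = clavulanate BLA-blocked wells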
# BLA counter-2 – counter-screen for NOD2-RIPK2 interaction inhibitors: BLA reporter. shares compounds with NOD2 RIPK2 PPI. CHO BLA reporter, CCF4 FRET ratio, counterscreen. inhibition, % at 4.98 µM. hit rate 57% among 1,200. AID 624371;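 active means mean inhibition above the low-control mean inhibition plus three low-control SD, cut at about 11% in these data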;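 further: 0% = DMSO only wells and 100% = clavulanate high control wells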
# Numbers without * were called inactive; i = inactive; ? = inconclusive; . = not tested or not shown; + = active, no number.
SMILES,ABHD5 PLIN5 PPI,Dynein transport,TLR4 MyD88 comp,NOD2 RIPK2 PPI,TLR9-MyD88 inh,Beta2AR agonist,Dynein confirm,others
Cc1c(N=C2C=CC(=O)c3ccccc32)c(=O)n(-c2ccccc2)n1C,-9.6,-4.67*,-22.7,-1.8,12.8,43.9*,+,
O=c1c2ccccc2sn1-c1ccccc1,111.1*,-5.19*,8.7,76.6*,54.4*,-20.2,+,NOD2 RIPK2 conf=49.8*;BLA counter-2=9.7
COc1ccc(OC)c(C2/C(=C(/O)c3ccccc3)C(=O)C(=O)N2Cc2ccco2)c1 (configuration not stated),4.5,1.73,-9.8,-5.8,-0.7,0.3,.,
Cc1noc(C)c1NC(=O)N(C)C[C@@H]1OCc2cnnn2CCCC(=O)N([C@H](C)CO)C[C@@H]1C,-3.6,.,.,0.7,1.2,.,.,
CC(=O)c1ccc(NC(=O)/C(=C\c2ccc(F)cc2)NC(=O)c2ccco2)cc1,-6.2,.,.,-7.4,1.4,-12.0,.,
CCc1ccc(N2CC(C(=O)OCC(=O)N(CC)c3c(N)n(Cc4ccccc4)c(=O)[nH]c3=O)CC2=O)cc1 (configuration not stated),6.5,.,.,-5.9,11.4,6.8,.,
COc1ccc(C(=O)C(CN2CCCC2)c2ccccc2)cc1 (configuration not stated),2.9,-4.28*,-10.9,8.6,1.4,-8.6,+,
O=C(Nc1cc(Cl)ccc1N1CCCC1)C1=NN(c2ccccc2)C(=O)CC1,-7.1,.,.,-1.2,4.1,1.0,.,
c1ccc(-c2ccc(-c3nccc4ccccc34)[nH]2)cc1,.,-4.56,.,.,.,.,i,
Cc1cc(C)c2nc3sc(C(=O)N4CCOCC4)c(N)c3cc2c1,-8.8,0.807,.,15.7,3.2,33.6,.,
O=Nc1c(O)n(Cc2ccccc2)c2ccccc12,-7.7,0.662,.,2.4,9.2,8.9,.,
N#CCCS(=O)(=O)c1nnnn1-c1ccccc1,.,-5.03*,10.1,.,.,.,?,
CC(C)(C)NC(=S)N/N=C\c1ccc(-c2ccc([N+](=O)[O-])cc2)o1,-2.5,-5.97,.,43.4*,.,-240.8,i,NOD2 RIPK2 conf=81.3*;BLA counter-2=82.6*
CC(C)(C)C(=O)/C=c1\s/c(=C\c2ccc(-c3ccc([N+](=O)[O-])cc3)o2)c(=O)n1CC(=O)NC(N)=O,1.4,-7.95*,12.5,-3.3,4.5,.,+,
CCOC(=O)c1c2ccc(OCC(=O)N/N=C/c3ccc(Cl)cc3)cc2n2ccccc12,.,-3.85,51.6*,.,.,.,i,TLR4 MyD88 cnf=54.4*;BLA inh HeLa=34.0*
C=CCn1c(SCC(C)=O)nc2scc(-c3ccc(C)o3)c2c1=O,16.5,.,.,-4.1,13.4,12.1,.,
N#CC1=C(N)N(c2ccccc2)C(c2cccc([N+](=O)[O-])c2)C1(C#N)C#N (configuration not stated),6.3,-3.66*,5.8,-4.1,-2.1,15.2,+,
N#Cc1cccc(NC(=O)CSc2ccc3c4c(cccc24)C(=O)c2ccccc2-3)c1,3.8,-6.01,53.8*,13.0,20.5,-831.7,+,TLR4 MyD88 cnf=35.5*;BLA inh HeLa=65.3*
O=C(Nc1cccc([N+](=O)[O-])c1)c1cccc(C(=O)Nc2cccc([N+](=O)[O-])c2)c1,0.9,0.45,.,-3.0,-1.8,-0.2,.,
O=C(NC1CCCCC1)C(c1ccnc2ccccc12)n1c(=O)c(-c2ccccc2)nc2ccccc21 (configuration not stated),4.5,.,.,-19.4,.,.,.,
Cc1ccc(S(=O)(=O)NC2OC(=O)C(Cl)=C2Cl)cc1 (configuration not stated),17.9,-3.64*,4.1,-11.0,-15.5,8.9,i,
NS(=O)(=O)c1ccc(CCNCC(=O)NCc2ccccc2Cl)cc1,4.5,.,.,5.6,-15.6,13.2,.,
C/C(=N\Nc1ccc([N+](=O)[O-])cc1)c1ccc(O)cc1,9.8,0.105,38.4*,29.4*,.,-214.8,.,TLR4 MyD88 cnf=20.3;BLA inh HeLa=44.1*;NOD2 RIPK2 conf=42.4*;BLA counter-2=47.8*
O=C1C(Cl)=C(Nc2ccc3cn[nH]c3c2)C(=O)c2ccccc21,28.9*,-3.88*,.,90.6*,3.2,103.9*,+,NOD2 RIPK2 conf=79.0*;BLA counter-2=28.5*
CCN(C(=O)c1coc(=O)c(Br)c1)c1ccc2c(c1)OCO2,-3.5,-4.78*,1.4,0.0,1.6,7.0,+,
SMILES,ABHD5 PLIN5 PPI,Dynein transport,TLR4 MyD88 comp,NOD2 RIPK2 PPI,TLR9-MyD88 inh,Beta2AR agonist,Dynein confirm,others
CCOC(=O)[C@]12CCC=C1N(CCC1=CCCCC1)C(=O)[C@H](CC(=O)NCc1cccc3ccccc13)C2,-1.8,.,.,-2.5,.,.,.,
CC(=O)c1sc2nc(-c3ccc(C)cc3)c3c(c2c1N)CCCC3,-7.3,0.133,25.6*,35.6*,51.1*,4.0,.,TLR4 MyD88 cnf=31.7*;BLA inh HeLa=61.0*;TLR9-MyD88 cf=41.3*;BLA counter-1=46.4;TLR9 CHO tox=9.3;NOD2 RIPK2 conf=56.5*;BLA counter-2=67.8*
CCCNC(=O)COC(=O)c1ccccc1C(=O)c1ccc(Cl)c([N+](=O)[O-])c1,1.7,-2.02,26.0*,38.3*,16.8,34.5,.,TLR4 MyD88 cnf=24.4;BLA inh HeLa=6.7;NOD2 RIPK2 conf=62.0*;BLA counter-2=11.2*
C=CCSc1nnc(NC(=O)c2nc(SCC)ncc2Cl)s1,12.3,-0.435,-7.3,-4.1,3.4,-4.5,.,
Cc1[nH]c2ccccc2c1/C=N/Nc1ccc([N+](=O)[O-])cc1S(=O)(=O)Nc1ccc(Cl)cc1,1.3,-5.35,0.4,-2.5,1.3,-319.1,i,
CN1CCCc2cc3c(C(F)(F)F)cc(=O)oc3nc21,6.7,0.437,39.4*,34.7*,46.6*,-3.0,.,TLR4 MyD88 cnf=36.5*;BLA inh HeLa=65.9*;TLR9-MyD88 cf=37.7*;BLA counter-1=45.2;TLR9 CHO tox=6.9;NOD2 RIPK2 conf=69.1*;BLA counter-2=72.7*
CCC(=O)c1ccc(/C=C/c2nc3ccccc3n2C)o1,1.6,-0.65,50.1*,57.6*,42.9*,-25.3,.,TLR4 MyD88 cnf=46.7*;BLA inh HeLa=65.0*;TLR9-MyD88 cf=30.9*;BLA counter-1=39.1;TLR9 CHO tox=0.6;NOD2 RIPK2 conf=62.9*;BLA counter-2=64.5*
CC(=O)c1sc2nc(-c3cccs3)cc(C(F)(F)F)c2c1N,-16.0,-4.29,29.7*,-2.0,8.0,-264.4,+,TLR4 MyD88 cnf=13.1;BLA inh HeLa=24.6

# Screening data from PubChem.
